# Laboratory results: ChEMBL document CHEMBL1221296, “New synthetic flavone derivatives induce apoptosis of hepatocarcinoma cells” (Bioorg Med Chem, 2010)
# Activity calls are given as the source filed them. No cut-off for these calls is given here.
# Columns and labels:
# HepG2 [1] = assay: Induction of apoptosis in human HepG2 cells assessed as change in cellular morphology at 10 uM after 36 hrs […]; format: functional, cell-based
# HepG2 [2] = assay: Cell cycle arrest in human HepG2 cells assessed as accumulation at G1 phase at 50 uM after 36 hrs by FACSan flow cytometry; format: functional
# Outline: (§1)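 Cells were treated for 36 h, then washed twice in ice-cold PBS and fixed overnight in 70% ethanol at 4 °C. They were resuspended at 5 × 10⁵/ml in propidium iodide (50 µg/ml in 0.1% sodium citrate, 0.03% v/v Nonidet P-40) and held 30 min on ice. DNA-content histograms were read by FACScan flow cytometry, with sub-G₀ scored as apoptotic.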
# HepG2 [3] = assay: Induction of apoptosis in human HepG2 cells assessed as caspase 8 activation at 50 uM after 2 to 24 hrs; format: functional, cell-based
# Outline: (§2)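 HepG-2 cells were treated for 0, 2, 4, 8, 14 and 24 h. Lysates were made on ice and cleared at 20,000g, 4 °C, and protein was measured by Bradford. 0.1 mg protein was incubated 2 h at 37 °C with Ac-DEVD-pNA (caspase-3), Ac-IETD-pNA (caspase-8) or Ac-LEHD-pNA (caspase-9), and pNA release was read at 405 nm.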
# [4] = Growth inhibition of human CNE1 cells after 72 hrs by MTT assay; format: functional, cell-based; conditions: CNE
# Outline: (§3)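 Cells grown in DMEM with 10% FBS, penicillin and streptomycin at 37 °C under 5% CO₂. Seeded at 5 × 10³ per 100 µl per well and exposed to compound at 0.5–50 µM for 72 h. MTT (5 mg/ml) added for 5 h, formazan dissolved in DMSO, absorbance read at 490 nm. IC₅₀ is the concentration giving 50% growth inhibition; means of three independent determinations.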
# HepG2 [5] = assay: Cell cycle arrest in human HepG2 cells assessed as accumulation at subG0 phase at 10 uM after 36 hrs by FACSan flow cytometry; format: functional; outline: as §1
# MCF7 = assay: Growth inhibition of human MCF7 cells after 72 hrs by MTT assay; format: functional, cell-based; conditions: MCF7, 72 h; outline: as §3
# HepG2 [6] = assay: Induction of apoptosis in human HepG2 cells assessed as caspase 3 activation at 50 uM after 2 to 24 hrs; format: functional, cell-based; outline: as §2
# HepG2 [7] = assay: Cytotoxicity against human HepG2 cells by MTT assay; format: functional, cell-based; outline: as §3
# HepG2 [8] = assay: Induction of apoptosis in human HepG2 cells assessed as increase in […] mRNA expression after 26 hrs by RT-PCR; format: functional, cell-based
# Outline: (§4)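 HepG-2 cells treated at 0, 5, 10, 25 and 50 µM for 26 h. cDNA made from 1 µg total RNA and amplified for Bcl-2 and Bax over 30 cycles (98 °C 15 s, 57 °C 10 s, 72 °C 35 s), with GAPDH as control. Results expressed as fold change relative to control.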
# HepG2 [9] = assay: Cell cycle arrest in human HepG2 cells assessed as accumulation at G2 phase at 50 uM after 36 hrs by FACSan flow cytometry; format: functional; outline: as §1
# HepG2 [10] = assay: Induction of apoptosis in human HepG2 cells assessed as caspase 9 activation at 50 uM after 2 to 24 hrs; format: functional, cell-based; outline: as §2
# HepG2 [11] = assay: Cell cycle arrest in human HepG2 cells assessed as accumulation at S phase at 50 uM after 36 hrs by FACSan flow cytometry; format: functional; outline: as §1
# HepG2 [12] = assay: Cell cycle arrest in human HepG2 cells assessed as accumulation at subG0 phase at 5 uM after 36 hrs by FACSan flow cytometry; format: functional; outline: as §1
# HepG2 [13] = assay: Cell cycle arrest in human HepG2 cells assessed as accumulation at G2 phase at 10 uM after 36 hrs by FACSan flow cytometry; format: functional; outline: as §1
# HepG2 [14] = assay: Cell cycle arrest in human HepG2 cells assessed as accumulation at S phase at 25 uM after 36 hrs by FACSan flow cytometry; format: functional; outline: as §1
# HepG2 [15] = assay: Cell cycle arrest in human HepG2 cells assessed as accumulation at subG0 phase at 50 uM after 36 hrs by FACSan flow cytometry; format: functional; outline: as §1
# HepG2 [16] = assay: Induction of apoptosis in human HepG2 cells assessed as DNA fragmentation at 10 uM after 36 hrs by agarose gel electrophoresis; format: functional, cell-based
# Outline: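 HepG-2 cells (1 × 10⁶) exposed to 0, 5, 10, 25 and 50 µM for 36 h, then trypsinized and lysed in 10 mM Tris–HCl pH 7.4, 10 mM EDTA, 0.5% Triton X-100 and proteinase K (200 µg/ml). DNA isolated by organic extraction, run on 2% agarose and stained with ethidium bromide to detect laddering.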
# HepG2 [17] = assay: Cell cycle arrest in human HepG2 cells assessed as accumulation at G2 phase at 25 uM after 36 hrs by FACSan flow cytometry; format: functional; outline: as §1
# HepG2 [18] = assay: Cell cycle arrest in human HepG2 cells assessed as accumulation at G1 phase at 10 uM after 36 hrs by FACSan flow cytometry; format: functional; outline: as §1
# HepG2 [19] = assay: Cell cycle arrest in human HepG2 cells assessed as accumulation at S phase at 10 uM after 36 hrs by FACSan flow cytometry; format: functional; outline: as §1
# HeLa = assay: Growth inhibition of human HeLa cells after 72 hrs by MTT assay; format: functional, cell-based; outline: as §3
# HepG2 [20] = assay: Cell cycle arrest in human HepG2 cells assessed as accumulation at G1 phase at 5 uM after 36 hrs by FACSan flow cytometry; format: functional; outline: as §1
# HepG2 [21] = assay: Cell cycle arrest in human HepG2 cells assessed as accumulation at subG0 phase at 25 uM after 36 hrs by FACSan flow cytometry; format: functional; outline: as §1
# [22] = Growth inhibition of human CNE2 cells after 72 hrs by MTT assay; format: functional, cell-based; conditions: CNE-2, 72 h; outline: as §3
# HepG2 [23] = assay: Cell cycle arrest in human HepG2 cells assessed as accumulation at G2 phase at 5 uM after 36 hrs by FACSan flow cytometry; format: functional; outline: as §1
# HepG2 [24] = assay: Cell cycle arrest in human HepG2 cells assessed as accumulation at G1 phase at 25 uM after 36 hrs by FACSan flow cytometry; format: functional; outline: as §1
# HepG2 [25] = assay: Induction of apoptosis in human HepG2 cells assessed as decrease in Bcl2 mRNA expression after 26 hrs by RT-PCR; format: functional, cell-based; outline: as §4
# HepG2 [26] = assay: Cell cycle arrest in human HepG2 cells assessed as accumulation at S phase at 5 uM after 36 hrs by FACSan flow cytometry; format: functional; outline: as §1
smiles,measurement,setting,value
COc1cc(OC)cc(-c2cc(=O)c3cc(Cl)ccc3o2)c1,Activity,HepG2 [1],Active
same,Activity,HepG2 [2],11.52%
same,Activity,HepG2 [3],Active
same,IC50,[4],10.4 µM
same,Activity,HepG2 [5],34.54%
same,IC50,MCF7,7.4 µM
same,Activity,HepG2 [6],Active
same,IC50,HepG2 [7],1.1 µM
same,Activity,HepG2 [8],Active
same,Activity,HepG2 [9],5.69%
same,Activity,HepG2 [10],Active
same,Activity,HepG2 [11],3.47%
same,Activity,HepG2 [12],21.54%
same,Activity,HepG2 [13],13.47%
same,Activity,HepG2 [14],9.32%
same,Activity,HepG2 [15],79.32%
same,Activity,HepG2 [16],Active
same,Activity,HepG2 [17],11.47%
same,Activity,HepG2 [18],38.67%
same,Activity,HepG2 [19],13.32%
same,IC50,HeLa,3 µM
same,Activity,HepG2 [20],41.67%
same,Activity,HepG2 [21],55.83%
same,IC50,[22],12.9 µM
same,Activity,HepG2 [23],16.47%
same,Activity,HepG2 [24],23.38%
same,Activity,HepG2 [25],Dose-dependent effect
same,Activity,HepG2 [26],20.32%
CC(C)c1ccc2oc(C3CCCCC3)cc(=O)c2c1,IC50,HepG2 [7],18 µM
CC(C)c1ccc2oc(-c3ccc([N+](=O)[O-])cc3)cc(=O)c2c1,IC50,HepG2 [7],> 50 µM
COc1cc(-c2cc(=O)c3cc(C(C)C)ccc3o2)cc(OC)c1OC,IC50,HepG2 [7],3.6 µM
O=c1cc(C2CCCC2)oc2c1ccc1ccccc12,IC50,HepG2 [7],6.1 µM
CC(C)c1ccc2oc(-c3ccccc3)cc(=O)c2c1,IC50,HepG2 [7],6.4 µM
CC(C)c1ccc2oc(C3CCCC3)cc(=O)c2c1,IC50,HepG2 [7],8.6 µM
O=c1cc(C2CCCC2)oc2ccc(Cl)cc12,IC50,HepG2 [7],13.4 µM
CC(C)c1ccc2oc(-c3cccc([N+](=O)[O-])c3)cc(=O)c2c1,IC50,HepG2 [7],> 50 µM
COc1cccc(-c2cc(=O)c3cc(C(C)C)ccc3o2)c1,IC50,HepG2 [7],2.1 µM
COc1ccccc1-c1cc(=O)c2cc(C(C)C)ccc2o1,IC50,HepG2 [7],5.4 µM
O=c1cc(C2CCCCC2)oc2ccc(Cl)cc12,IC50,HepG2 [7],20 µM
COc1ccc(-c2cc(=O)c3cc(C(C)C)ccc3o2)cc1,IC50,HepG2 [7],9.9 µM
O=c1cc(C2CCCCC2)oc2c1ccc1ccccc12,IC50,HepG2 [7],2.9 µM
